The values below come from ChEMBL document CHEMBL2413057, “Synthesis and in vitro evaluation of new ethyl and methyl quinoxaline-7-carboxylate 1,4-di-N-oxide against Entamoeba histolytica” (Bioorg Med Chem, 2013).

The pIC50 is −log10 of the IC50, conventionally taken in molar units.

In test [1] the test system is Entamoeba histolytica. Put plainly: Antiamoebic activity against trophozoite stage of Entamoeba histolytica HM-1:IMSS assessed as growth inhibition after 48 hrs by microdilution method. It counts as functional, organism-based. Conditions: for pIC50: Entamoeba histolytica, HM-1:IMSS, 48 h, read-out: IC50. In a few lines: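 Axenic log-phase HM1:IMSS trophozoites grown in BI-S-33 medium with 20% calf serum, viability counted by trypan blue, seeded at 10⁵/mL (100 µL per well). Compounds dissolved in 0.1% DMSO, two-fold serial dilutions in medium. Incubated 37 °C, 48 h, then WST-1 added for 4 h at 37 °C, OD 490 nm. IC50 by linear regression of % inhibition versus concentration, duplicate, mean ± SD.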

Test [2] in a line: Selectivity index, ratio of IC50 for african green monkey Vero cells to IC50 for trophozoite stage of Entamoeba histolytica HM-1:IMSS. In outline: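 Computed as VERO toxicity IC50 divided by the E. histolytica IC50, where each IC50 is the concentration that kills 50% of the respective cells.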
The subject of test [3] is Vero. Briefly: Cytotoxicity against african green monkey Vero cells assessed as cell viability after 48 hrs by WST-1 assay. It counts as cell-based. Conditions: Chlorocebus sabaeus. In a few lines: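 VERO cells in MEM with 0.1 mM nonessential amino acids, 1 mM pyruvate and 10% FBS, 37 °C, 5% CO₂. Plated at 10⁴ cells/well, 24 h before dosing. Compounds diluted in complete medium to 0.1–100 µM, 48 h exposure against an untreated control. WST-1 added for 4 h at 37 °C. Quadruplicate, repeated twice, mean ± SD, ANOVA.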
(In general: Tetrazolium assays rely on reduction of a dye to a coloured formazan, in cell work by metabolically active cells.)

pIC50: −log10 of the molar value. Some results are limits rather than exact numbers.

Turning to `CCOC(=O)c1ccc2no[n+]([O-])c2c1`, in test [1], the pIC50 was 3.66.

As for `COC(=O)c1ccc2c(c1)[n+]([O-])c(C(=O)c1cccs1)c(C(F)(F)F)[n+]2[O-]`, the “Ratio IC50” value in test [2] came to 16.74. Also, the pIC50 is 5.23 in test [3] and 6.46 in test [1].

For `COC(=O)c1ccc2c(c1)[n+]([O-])c(C(=O)c1ccc3ccccc3c1)c(C(F)(F)F)[n+]2[O-]`, in test [1], the pIC50 was 5.28.

On to `CCOC(=O)Cc1c(C(=O)OCC)[n+]([O-])c2cc(C(=O)OC)ccc2[n+]1[O-]`, for which the pIC50 in test [1] is 5.72.

For the compound `CCOC(=O)c1ccc2c(c1)[n+]([O-])c(C(=O)OC)c(C)[n+]2[O-]`, the “Ratio IC50” value in test [2] is listed as more than 53.19. Moreover, the pIC50 in test [3] was less than 4.00; in test [1], 5.73.

Take `CCOC(=O)c1ccc2c(c1)[n+]([O-])c(C(=O)OCC)c(C)[n+]2[O-]`: the negative-log IC50 (pIC50) in test [1] was 5.38.

`CCOC(=O)c1ccc2c(c1)[n+]([O-])c(C(N)=O)c(C)[n+]2[O-]`: the “Ratio IC50” value in test [2] is given as more than 68.02. In addition, the pIC50 in test [3] is less than 4.00; in test [1] it was 5.83.

As to `CCOC(=O)c1ccc2c(c1)[n+]([O-])c(C(=O)c1ccccc1)c(C)[n+]2[O-]`, in test [2], the “Ratio IC50” value is more than 51.81. Besides, the negative logarithm of the IC50 (pIC50) in test [3] is less than 4.00; in test [1] it was 5.71.

For the compound `CCOC(=O)c1ccc2c(c1)[n+]([O-])c(C(=O)Nc1ccccc1)c(C)[n+]2[O-]`, the IC50 entry in test [1] is given as “ND(Insoluble)”.

As for `CCOC(=O)c1ccc2c(c1)[n+]([O-])c(C(=O)OCc1ccccc1)c(C)[n+]2[O-]`, in test [1], the IC50 entry is recorded as “ND(Insoluble)”.

Turning to `CCOC(=O)c1ccc2c(c1)[n+]([O-])c(C(C)=O)c(C(F)(F)F)[n+]2[O-]`, the “Ratio IC50” value in test [2] is on record as 6.6. For the same compound, the pIC50 is 4.88 in test [3] and 5.70 in test [1].

Turning to `CCOC(=O)c1ccc2c(c1)[n+]([O-])c(C(=O)CC)c(C(F)(F)F)[n+]2[O-]`, the pIC50 in test [1] is 4.74.

Regarding `CCOC(=O)c1ccc2c(c1)[n+]([O-])c(C(=O)c1cccs1)c(C(F)(F)F)[n+]2[O-]`, the “Ratio IC50” value in test [2] is 2.69. Further, the negative logarithm of the IC50 (pIC50) is 5.17 in test [3] and 5.60 in test [1].

As for `CCOC(=O)c1ccc2c(c1)[n+]([O-])c(C(=O)c1ccc3ccccc3c1)c(C(F)(F)F)[n+]2[O-]`, in test [1], the IC50 result was “ND(Insoluble)”.

Take `CCOC(=O)c1ccc2c(c1)[n+]([O-])c(C(=O)c1ccco1)c(C(F)F)[n+]2[O-]`: in test [1], the negative-log IC50 (pIC50) is 5.42.

Regarding `CCOC(=O)c1ccc2c(c1)[n+]([O-])c(C(=O)OCC)c(-c1ccccc1)[n+]2[O-]`, in test [1], the negative logarithm of the IC50 (pIC50) is 5.15.

Consider `O=C(O)c1ccc2no[n+]([O-])c2c1`, for which, in test [1], the IC50 entry was “ND(Insoluble)”.

Regarding `COC(=O)c1ccc2no[n+]([O-])c2c1`, the pIC50 in test [1] was 4.13.

Take `COC(=O)c1ccc2c(c1)[n+]([O-])c(C(C)=O)c(C)[n+]2[O-]`: the “Ratio IC50” value in test [2] is on record as more than 70.92. Moreover, the pIC50 in test [3] was less than 4.00; in test [1], 5.85.

`COC(=O)c1ccc2c(c1)[n+]([O-])c(C(=O)OC)c(C)[n+]2[O-]`: the negative logarithm of the IC50 (pIC50) in test [1] was 5.38.

With `CCOC(=O)c1c(C)[n+]([O-])c2ccc(C(=O)OC)cc2[n+]1[O-]`, the “Ratio IC50” value in test [2] was more than 50.25. Moreover, the pIC50 in test [3] was less than 4.00; in test [1], 5.70.

For `COC(=O)c1ccc2c(c1)[n+]([O-])c(C(=O)OC(C)(C)C)c(C)[n+]2[O-]`, in test [1], the IC50 result is listed as “ND(Insoluble)”.

`COC(=O)c1ccc2c(c1)[n+]([O-])c(C(=O)c1ccccc1)c(C)[n+]2[O-]`: the negative logarithm of the IC50 (pIC50) in test [1] is 5.46.

As to `COC(=O)c1ccc2c(c1)[n+]([O-])c(C(=O)Nc1ccccc1)c(C)[n+]2[O-]`, in test [1], the negative logarithm of the IC50 (pIC50) is 5.38.

For the compound `CCOC(=O)c1c(-c2ccccc2)[n+]([O-])c2ccc(C(=O)OC)cc2[n+]1[O-]`, in test [1], the pIC50 was 4.91.

`COC(=O)c1ccc2c(c1)[n+]([O-])c(C(C)=O)c(C(F)(F)F)[n+]2[O-]`: the “Ratio IC50” value in test [2] is listed as 2.14. Besides, the pIC50 in test [3] is 5.48; in test [1], 5.82.

Regarding `COC(=O)c1ccc2c(c1)[n+]([O-])c(C(=O)C(C)C)c(C(F)(F)F)[n+]2[O-]`, the “Ratio IC50” value in test [2] is on record as 3.7. Besides, the pIC50 in test [3] was 5.16; in test [1], 5.73.

For `COC(=O)c1ccc2c(c1)[n+]([O-])c(C(=O)c1ccccc1)c(C(F)(F)F)[n+]2[O-]`, in test [1], the pIC50 was 5.22.

In the case of `[O-][n+]1onc2ccccc21` [BENZO[C][1,2,5]OXADIAZOLE 1-OXIDE], in test [1], the pIC50 was 4.92.

For the compound `Cc1ncc([N+](=O)[O-])n1CCO` [METRONIDAZOLE], the “Ratio IC50” value in test [2] is recorded as more than 22.22. Besides, the results for the negative-log IC50 (pIC50) in test [3] and in test [1] were less than 4.00 and 5.35, respectively.

As to `CC(=O)Oc1ccccc1C(=O)Nc1ncc([N+](=O)[O-])s1` [NITAZOXANIDE], in test [2], the “Ratio IC50” value stood at 2.75. Also, the negative logarithm of the IC50 (pIC50) in test [3] was 4.97; in test [1] it was 5.41.
